Assay results from PubChem BioAssay.
Activity calls are given as the source filed them.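 The calls were made as follows, unless noted: active = fluorescence slope higher than the sample average by over 3 SD (cut at about -0.22 in these data, passing the limit was not always enough); inactive = the rest.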

Columns and labels:
[1] = inhibitors of TNFa-induced NFkB p65 translocation, primary screen, imaging, HUVEC, MLSMR starter and 10KST1 sets (AID 438;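 active = inhibition above 20% together with a positive visual image hit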;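 also: compound added about 3h40 before a 20 min TNFalpha stimulation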;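 as to inhibition: signal is the nuclear over cytoplasmic p65 intensity ratio per well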); conditions: HUVEC TNFa-induced p65 nuclear translocation; cell count: measured here: nuclei count (cytotoxicity indicator), at 2.08 µM; inhibition: at 2 µM, stronger effect = higher value, 0% TNFa-plus-vehicle, 100% no-TNFa wells
[2] = reduction of polyQ htt aggregates in cells – imaging, exon1htt(103Q)mCFP cells, high-content imaging, primary screen (AID 483;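 active = visual image review flags a hit and inhibition of aggregation exceeds 20%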;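 also: compound exposure lasted 3 days before fixation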;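 as to nuclei count: percent of the per-plate median nuclei count of sample wells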); conditions: exon1htt(103Q)mCFP cell line, aggregate imaging, at 2 µM; inhibition of aggregation: stronger effect = higher value; nuclei count: measured here: cell count, toxicity
[3] = endothelial E-selectin expression blockers – imaging, HUVEC, immunofluorescence, MLSMR starter and 10KST1 sets, primary screen (AID 487;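 active = visually confirmed hit in the image check and inhibition above 20%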;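 as to inhibition: signal is fraction of cell area covered by stained E-selectin grains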;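 as to nuclei count: 100% = median nuclei count of all wells on the same plate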); conditions: HUVEC TNFalpha-induced E-selectin immunofluorescence imaging, at 2 µM; inhibition: stronger effect = higher value; nuclei count: measured here: cell number, toxicity
[4] = molecular target: Voltage-gated potassium channel subunit beta-2 (Rattus norvegicus) (UniProt P62483); assay: inhibitors of rat Kvbeta2 reductase activity – biochemical, NADPH fluorescence, primary screen (AID 622); conditions: recombinant KvBeta, 4-cyanobenzaldehyde reduction, at 10 µM, stronger effect = higher value;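 also: slope of raw intensity against log time taken from 70 to 1610 s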
Chain of Voltage-gated potassium channel subunit beta-2 (Rattus norvegicus) (P62483 whole entry, looked up): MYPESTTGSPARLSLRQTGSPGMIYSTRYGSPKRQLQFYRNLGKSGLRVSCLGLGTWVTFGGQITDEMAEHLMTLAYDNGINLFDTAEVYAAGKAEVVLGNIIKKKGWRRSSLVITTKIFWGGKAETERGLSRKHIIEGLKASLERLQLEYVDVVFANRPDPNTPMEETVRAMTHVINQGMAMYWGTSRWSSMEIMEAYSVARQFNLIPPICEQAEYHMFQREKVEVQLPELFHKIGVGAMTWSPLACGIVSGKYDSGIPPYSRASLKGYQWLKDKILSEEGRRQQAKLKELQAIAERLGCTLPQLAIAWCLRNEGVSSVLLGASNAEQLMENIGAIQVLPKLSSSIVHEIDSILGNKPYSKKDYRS

[5] = molecular target: Voltage-gated potassium channel subunit beta-2 (Rattus norvegicus) (UniProt P62483); assay: enhancers of rat Kvbeta2 NADPH turnover – biochemical, NADPH fluorescence, primary screen (AID 623;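 active = NADPH fluorescence slope more negative than the mean of all samples by about 3 SD, 99.7% confidence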;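 also: fluorescence intensity change per second fitted from 20 to 320 s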); conditions: Recombinant KvBeta, NADPH fluorescence decrease slope, 10 min; at 10 µM; stronger effect = lower value
[6] = molecular target: Muscarinic acetylcholine receptor M4 (Homo sapiens) (UniProt P08173); assay: M4-linked GIRK flux change, two-sided – cell-based, HEK293 M4/GIRK, thallium flux, BTC-AM, M4 allosteric agonist project, primary screen (AID 625;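 active = fluorescence slope after compound addition differing from the mean of all tested samples at 99.7% confidence, mostly higher but some lower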;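 also: thallium influx through GIRK channels coupled to M4 in HEK293 cells with BTC-AM dye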); conditions: at 10 µM, actives lie on both sides
Chain of Muscarinic acetylcholine receptor M4 (Homo sapiens) (P08173 whole entry, looked up): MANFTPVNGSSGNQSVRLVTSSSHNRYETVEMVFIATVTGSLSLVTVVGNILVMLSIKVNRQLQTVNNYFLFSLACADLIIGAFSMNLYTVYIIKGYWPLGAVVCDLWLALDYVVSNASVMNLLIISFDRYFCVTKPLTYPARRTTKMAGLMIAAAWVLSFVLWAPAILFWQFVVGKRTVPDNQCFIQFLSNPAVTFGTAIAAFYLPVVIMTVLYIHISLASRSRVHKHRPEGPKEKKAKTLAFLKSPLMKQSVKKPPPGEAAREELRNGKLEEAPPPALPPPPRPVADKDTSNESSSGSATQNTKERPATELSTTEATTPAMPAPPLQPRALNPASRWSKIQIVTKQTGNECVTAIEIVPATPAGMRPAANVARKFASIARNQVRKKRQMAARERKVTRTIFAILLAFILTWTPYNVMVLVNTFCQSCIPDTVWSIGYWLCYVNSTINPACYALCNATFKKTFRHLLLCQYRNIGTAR
In short: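 assay system = HEK293 cells with M4 receptor and GIRK channels | medium = pH 7.3 thallium assay buffer | doses = 10 µM final, single point | timing = cells overnight at 37 °C, BTC-AM loading 1 h, reads 2 min total | signal = BTC-AM fluorescence, 1 Hz kinetic reads | read-out = post-addition slope, 15–24 s, of baseline-normalized fluorescence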

[7] = blockers of RIG-like receptor reporter activation – cell-based, Sendai virus stimulus, luciferase, 10K MLSCN set, TLR/RLR signaling modifier project, primary screen (AID 602276;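 active = inhibition at or above 50% at 10 µM; inactive = inhibition below 50%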;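 also: firefly luciferase from ISG56 promoter only with Renilla not read in this screen; 0% = Sendai virus plus DMSO and 100% = medium plus DMSO without virus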); conditions: HEK293 RL24 IRF3 luciferase reporter, at 10 µM, stronger effect = higher value
[8] = TLR3 IRF3 reporter activation blockers – cell-based, poly I:C stimulus, luciferase, 10K MLSCN set, primary screen (AID 602277;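 active = inhibition of the reporter signal at or above 50%; inactive = inhibition below 50%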); conditions: HEK293-TLR3 RL24 IRF3 luciferase reporter, at 10 µM, stronger effect = higher value

SMILES	cell count [1]	inhibition [1]	inhibition of aggregation [2]	nuclei count [2] [%]	inhibition [3]	nuclei count [3] [%]	fluorescence slope [4]	NADPH fluorescence slope [5]	fluorescence slope [6]	inhibition [7]	inhibition [8]
COc1ccccc1NC(=O)N1CCN(c2cccc(C(F)(F)F)c2)CC1	380	4.7% (inactive)	12.5% (inactive)	107	-103% (inactive)	118	-0.27 (inactive)	-2.7e-05 (inactive)	0.00535 (inactive)	-10.2% (inactive)	-42% (inactive)
CCCCC(NC(C)=O)c1nc2ccccc2n1CCC (stereo unspecified)	294	-3.7% (inactive)	24.6% (inactive)	82.4	37.8% (inactive)	94.3	-0.454 (inactive)	-2.6e-05 (inactive)	0.00541 (inactive)	22.7% (inactive)	16.8% (inactive)
CC1(C)CC(=O)C2=C(C1)Nc1nc(SCCN3CCOCC3)[nH]c(=O)c1C2c1cccs1 (stereo unspecified)	549	-8.4% (inactive)	-11.8% (inactive)	50.7	-42.7% (inactive)	104	-0.57 (inactive)	-3e-05 (inactive)	0.00647 (inactive)	-3.95% (inactive)	-12.2% (inactive)
CCOC(=O)c1cc(C)n(CCCN2CCOCC2)c1C	678	2.6% (inactive)	-5.8% (inactive)	114	-162% (inactive)	109	-0.473 (inactive)	1.5e-05 (inactive)	0.00505 (inactive)	0.506% (inactive)	19.3% (inactive)
Cc1cc(Cl)c(S(=O)(=O)N2CCN(c3ccc(F)cc3)CC2)cc1OCC(N)=O	373	-9% (inactive)	0.5% (inactive)	97.1	-37.6% (inactive)	96.1	-0.587 (inactive)	-9.2e-05 (inactive)	0.0038 (inactive)	19.6% (inactive)	9.49% (inactive)
Nc1nc(-c2ccccc2)cc(C(F)(F)F)n1	457	-7.5% (inactive)	1.3% (inactive)	98.1	-11.2% (inactive)	107	-0.571 (inactive)	1.4e-06 (inactive)	0.00753 (inactive)	11% (inactive)	6.96% (inactive)
O=S(=O)(NCCCCCNS(=O)(=O)c1ccccc1)c1ccccc1	468	4.3% (inactive)	-5% (inactive)	104	-56.2% (inactive)	142	-0.547 (inactive)	-3.3e-05 (inactive)	0.00488 (inactive)	20.2% (inactive)	22.6% (inactive)
COc1ccc(OC)c(N2Cc3cc(C)c(C)cc3C2)c1	561	-3.1% (inactive)	0.2% (inactive)	79.6	-8.6% (inactive)	86.7	-0.476 (inactive)	-6.9e-05 (inactive)	0.00388 (inactive)	-3.86% (inactive)	-7.05% (inactive)
COc1ccc(CN2C(=O)CN=C2Nc2ccc(C)cc2C)cc1	809	-7.5% (inactive)	-10.3% (inactive)	122	-3.6% (inactive)	95.6	-0.555 (inactive)	6.9e-05 (inactive)	0.00584 (inactive)	16.8% (inactive)	23% (inactive)
CC(=O)N1C(=O)C2(C(C#N)=C(N)Oc3cc(C)oc(=O)c32)c2ccccc21 (stereo unspecified)	438	3.8% (inactive)	-2.1% (inactive)	108	-54.5% (inactive)	110	-0.511 (inactive)	-0.00027 (inactive)	0.00547 (inactive)	-9.7% (inactive)	-6.69% (inactive)
Cc1ccc(NC(=O)COc2nc(C)cs2)cc1	400	4.5% (inactive)	-3.7% (inactive)	100	-48.8% (inactive)	108	-0.555 (inactive)	-5e-05 (inactive)	0.00704 (inactive)	6.37% (inactive)	9.54% (inactive)
O=C(CCn1c(=O)c2sccc2n(CC(=O)NCc2ccco2)c1=O)NCc1ccccc1	331	-2.4% (inactive)	0% (inactive)	100	-60% (inactive)	111	-0.566 (inactive)	-8.5e-05 (inactive)	0.00667 (inactive)	-3.97% (inactive)	-0.766% (inactive)
CN=C(C)C1=C(O)C(C(=O)OC)C(C)(C)CC1=O (stereo unspecified)	506	5% (inactive)	-7.4% (inactive)	108	-187% (inactive)	122	-0.54 (inactive)	-0.00011 (inactive)	0.00531 (inactive)	16.6% (inactive)	16.6% (inactive)
CCCNC(=O)c1c(N)n(-c2cc(OC)cc(OC)c2)c2nc3ccccc3nc12	587	-7% (inactive)	3% (inactive)	93.7	-89.1% (inactive)	135	-0.367 (inactive)	2.2e-05 (inactive)	0.00602 (inactive)	8.54% (inactive)	-6.79% (inactive)
Oc1ccc2[nH]cnc2c1CN1CCCCC1	405	2.2% (inactive)	5.5% (inactive)	88.7	8% (inactive)	95.1	-0.569 (inactive)	-0.000119 (inactive)	0.00526 (inactive)	15.4% (inactive)	25.1% (inactive)
O=C(CCSc1ccccc1)N1CCOCC1	339	0.4% (inactive)	-7.3% (inactive)	104	-90.9% (inactive)	105	-0.562 (inactive)	-0.000154 (inactive)	0.00456 (inactive)	-18.7% (inactive)	-64.6% (inactive)
COc1ccccc1C(=O)N1CCNC(=O)C1CC(=O)Nc1ccc(Cl)cc1 (stereo unspecified)	469	1.3% (inactive)	9.7% (inactive)	105	-302% (inactive)	123	-0.565 (inactive)	-2.7e-05 (inactive)	0.00504 (inactive)	18.2% (inactive)	28.3% (inactive)
COC(=O)C(F)(F)Sc1c(C)[nH]c2ccccc12	699	-2.1% (inactive)	13.7% (inactive)	94.7	41.7% (inactive)	108	-0.444 (inactive)	-1.5e-05 (inactive)	0.00468 (inactive)	25.1% (inactive)	27% (inactive)
COC(=O)c1[nH]c2cc(OC)ccc2c1NC(=O)CN1CCOCC1	346	1.4% (inactive)	-17.1% (inactive)	105	-117% (inactive)	117	-0.535 (inactive)	-1.7e-05 (inactive)	0.00517 (inactive)	13.1% (inactive)	7.58% (inactive)
Cc1cccc(N2CCN(C(=O)Cn3ccc4ccccc4c3=O)CC2)c1C	340	11% (inactive)	3.8% (inactive)	95.6	-4.9% (inactive)	94	-0.568 (inactive)	2.6e-06 (inactive)	0.00591 (inactive)	-3.75% (inactive)	-30.8% (inactive)
c1ccc(-c2cn3cccnc3n2)cc1	746	-0.7% (inactive)	12.5% (inactive)	92.7	-66.8% (inactive)	123	-0.0209 (active)	-3.7e-06 (inactive)	0.00503 (inactive)	-12.5% (inactive)	-40.2% (inactive)
CN(Cc1cnn(C)c1)C(=O)c1cc2ccccc2oc1=O	682	13% (inactive)	-9.2% (inactive)	92.1	40% (inactive)	98.2	-0.484 (inactive)	-5.1e-05 (inactive)	0.00454 (inactive)	11.1% (inactive)	14% (inactive)
O=C1c2ccccc2C(O)(Cc2ccccc2)N1Cc1ccco1 (stereo unspecified)	425	-2.9% (inactive)	-10.1% (inactive)	96.8	-110% (inactive)	131	-0.554 (inactive)	-1.5e-05 (inactive)	0.00578 (inactive)	8.83% (inactive)	21.9% (inactive)
Cn1cccc1-c1cc(C(=O)O)[nH]n1	825	-8.7% (inactive)	7.8% (inactive)	56.8	-57.9% (inactive)	139	-0.465 (inactive)	-0.000188 (inactive)	0.00382 (inactive)	15.5% (inactive)	15.9% (inactive)
O=C(c1cccs1)N1CCc2ccccc21	335	-3.8% (inactive)	5% (inactive)	104	-59.6% (inactive)	111	-0.511 (inactive)	-5e-05 (inactive)	0.00554 (inactive)	-42% (inactive)	-100% (inactive)
COCC(=O)N(Cc1ccccc1)c1ccccn1	354	4.9% (inactive)	1.6% (inactive)	94.8	-58.3% (inactive)	153	-0.599 (inactive)	-4.6e-05 (inactive)	0.00609 (inactive)	11.8% (inactive)	14.7% (inactive)
